Experimental data taken from paper PMC7497186 (The Journal of Pharmacy and Pharmacology, 2020).
Like-named read-outs stand apart in the source and are kept apart here.

Experiments:
IL-10−/− colitis mice = settings: IL-10 -/- murine model of colitis; cited from earlier work
[1] = tested on: IL-8 from LPS-induced SW480 cells; assay: IL-8 from LPS-induced SW480 cells; type: cell-based, human; settings: for level of IL-8: 10 µM, LPS-induced SW480 cells, CTRL 1 3.324 ± 0.076; for inhibition at 10 µM: Homo sapiens, SW480, read-out: % inhibition of IL-8 over CTRL 1
THP-1 macrophages = assay: Cytotoxicity, acid phosphatase assay, THP-1 macrophages; type: cell-based, human; settings: 10, 30 and 50 µM, 24 h
In short: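 THP-1 monocytes seeded at 4 × 10^4 per well, PMA-differentiated for 48 h, then rested for 3 days. Macrophages exposed to test compound for 24 h and washed with PBS. p-Nitrophenyl phosphate substrate (sodium acetate, 0.1% Triton X-100, pH 5.5) added for 1 h at 37°C in the dark. Stopped with NaOH; read at 405 nm. Mean ± SEM, n = 4.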

human recombinant 5-LOX = biological target: T1, human recombinant 5-LOX (Homo sapiens, UniProt P09917); assay: 5-LOX inhibition, UV-Vis spectrophotometric assay; type: biochemical; settings: for inhibition at 10 µM: read-out: % inhibition of 5-LOX
T1 sequence (P09917 1-674): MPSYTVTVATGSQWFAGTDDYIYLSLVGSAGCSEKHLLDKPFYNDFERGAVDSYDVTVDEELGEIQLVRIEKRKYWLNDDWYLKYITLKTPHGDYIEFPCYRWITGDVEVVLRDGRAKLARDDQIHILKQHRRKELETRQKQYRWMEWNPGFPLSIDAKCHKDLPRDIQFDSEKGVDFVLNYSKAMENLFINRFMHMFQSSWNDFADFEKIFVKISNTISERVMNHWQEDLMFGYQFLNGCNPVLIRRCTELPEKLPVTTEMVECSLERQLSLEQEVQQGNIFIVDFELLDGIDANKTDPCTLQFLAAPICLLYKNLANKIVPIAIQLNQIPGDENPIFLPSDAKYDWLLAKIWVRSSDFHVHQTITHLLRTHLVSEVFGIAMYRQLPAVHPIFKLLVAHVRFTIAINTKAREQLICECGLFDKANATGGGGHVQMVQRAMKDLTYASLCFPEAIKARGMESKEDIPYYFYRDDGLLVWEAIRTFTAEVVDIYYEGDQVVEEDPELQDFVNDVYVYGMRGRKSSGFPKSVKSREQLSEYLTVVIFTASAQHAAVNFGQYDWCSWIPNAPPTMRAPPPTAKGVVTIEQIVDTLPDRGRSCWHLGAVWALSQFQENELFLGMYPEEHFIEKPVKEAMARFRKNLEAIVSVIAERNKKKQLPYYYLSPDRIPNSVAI
In short: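 Human recombinant 5-LOX (0.5 unit/ml final) pre-incubated 5 min at RT in the dark with test compound, CaCl2 (0.4 mm final), L-α-phosphatidylcholine type II-S (24 µg/ml final) and ATP (0.2 mm final). Reaction started with arachidonic acid (50 µm final) in quartz microcuvettes. 5-HpETE conjugated diene formation followed as absorbance increase at 234 nm (ε = 25 000 M−1 cm−1).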

[2] = tested on: nitric oxide (NO) released from SW480 cells; assay: Nitric oxide inhibition, GREISS assay, LPS-induced SW480 cells; type: cell-based, human; settings: for inhibition at 10 µM: SW480, read-out: % inhibition of NO released; for % inhibition of NO released: 10 µM, mean ± SEM, n = 3
In short: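 SW480 cells stimulated with 1 µg/ml S. typhimurium LPS plus IFN-γ for 48 h at 37°C, 5% CO2. Fresh supernatant mixed with an equal volume of sulphanilamide for 10 min at RT in the dark, then NED added for 20 min. Absorbance read at 540 nm; nitrite quantified against a 0–100 NO2 standard curve. Mean ± SEM, n = 3.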

[3] = tested on: TNF-α in THP-1 macrophages; assay: Cytokine profiling THP-1 macrophages: TNF-α; type: cell-based, human; settings: for level of TNF-α: CTRL 1 22.305 ± 2.753; for inhibition at 10 µM: Homo sapiens, THP-1, read-out: % inhibition of TNF-α
[4] = tested on: IL-6 in THP-1 macrophages; assay: Cytokine profiling THP-1 macrophages: IL-6; type: cell-based, human; settings: for level of IL-6: 24 h, CTRL 1 1.666 ± 0.256; for inhibition at 10 µM: Homo sapiens, THP-1, read-out: IL-6 inhibition over CTRL 1
SW480 cells = assay: Cytotoxicity, acid phosphatase assay, SW480 cells; type: cell-based, human; settings: 10, 30 and 50 µM, 24 h
In short: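 SW480 cells seeded at 4 × 10^4 per well 24 h before compound exposure, then exposed to test compound for 24 h. Wells washed with PBS. Acid phosphatase substrate (p-nitrophenyl phosphate in sodium acetate, 0.1% Triton X-100, pH 5.5) added for 1 h at 37°C, 5% CO2, in the dark. Stopped with NaOH; absorbance read at 405 nm. Mean ± SEM, n = 4.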

DSS colitis mice = settings: cited from earlier work
[5] = tested on: IL-1β in THP-1 macrophages; assay: Cytokine profiling THP-1 macrophages: IL-1β; type: cell-based, human; settings: 10 µM, LPS-stimulated THP-1 macrophages; CTRL 1 0.329 ± 0.042
[6] = tested on: nitric oxide (NO) released from SW480 cells; settings: read-out: IC50 NO inhibition, reported value; literature value; cited from earlier work
[7] = Homo sapiens, SW480, read-out: IC50 NO inhibition
[8] = 10 µM, LPS-stimulated THP-1 macrophages

Compound	inhibition at 10 µM (human recombinant 5-LOX) [%]	IC50 [2, 7] [µM]	level of IL-8 [1] [pg/µg ml]	inhibition at 10 µM [1] [%]	level of TNF-α [3, 8] [pg/µg ml]	level of IL-6 [4, 8] [pg/µg ml]	% inhibition of NO released ([2]; LPS-induced SW480 cells)	also measured
O=C1c2ccccc2C[C@@]1(Cc1ccccc1)C1=Cc2ccccc2C1 [compound 9, (S)-2-benzyl-2,3-dihydro-1H,1'H-[2,2'-biinden]-1-one]		20.5 ± 2.89					inhibited NO production	
CC(c1cc2ccccc2s1)N(O)C(N)=O (stereo not drawn) [zileuton, reference compound]	45.2 ± 5.36							
O=C(O)c1ccc(C[C@@]2(C3=Cc4ccccc4C3)Cc3ccccc3C2=O)cc1 [compound 6, (S)-4-((1'-oxo-1',3'-dihydro-1H,2'H-[2,2'-biinden]-2'-yl)methyl)benzoic acid]							inhibited NO production	
Infliximab: positive control; anti-TNF-α therapy for IBD treatment					0.002 ± 0	0.924 ± 0.180		level of IL-1β [5]: 0.329 ± 0.059 pg/µg ml; % inhibition of TNF-α [3, 8]: 99.98%
CC(Cc1ccc(O)c(O)c1)C(C)Cc1ccc(O)c(O)c1 (stereo not drawn) [NDGA, nordihydroguaiaretic acid, reference compound]								% inhibition of 5-LOX (human recombinant 5-LOX; screened at 10 µM, mean ± SEM, n = 3): 51.92 ± 1.01%
O[C@@H]1c2ccccc2C[C@@]1(Cc1ccccc1)C1=Cc2ccccc2C1 [compound 8, (1S,2S)-2-benzyl-2,3-dihydro-1H,1'H-[2,2'-biinden]-1-ol]			2.288 ± 0.059	31.2	14.193 ± 1.685	0.075 ± 0.019		inhibition at 10 µM [3]: 33%; inhibition at 10 µM [4]: 95.5%
COc1c(O)cc2oc3cc(O)c(CC=C(C)C)c(O)c3c(=O)c2c1CC=C(C)C [α-mangostin, reference compound]							61.63 ± 7.50%	IC50 [6]: 12.2 µM; IC50 ([2]; read-out: IC50 NO inhibition, LPS-induced SW480 cells): 8.87 ± 1.18 µM

Continued, in another order:

inhibition at 10 µM (human recombinant 5-LOX) [%]	IC50 [2, 7] [µM]	Compound	level of IL-8 [1] [pg/µg ml]	inhibition at 10 µM [1] [%]	level of TNF-α [3, 8] [pg/µg ml]	level of IL-6 [4, 8] [pg/µg ml]	% inhibition of NO released ([2]; LPS-induced SW480 cells)	also measured
45.3 ± 5.28	19.7 ± 7.88	O=C(O)c1ccc(C[C@@]2(C3=Cc4ccccc4C3)Cc3ccccc3[C@H]2O)cc1 [compound 2, 4-(((1'S,2'S)-1'-hydroxy-1',3'-dihydro-1H,2'H-[2,2'-biinden]-2'-yl)methyl)benzoic acid]	2.529 ± 0.058	23.9	11.613 ± 0.162	0.132 ± 0.038		DAI (IL-10−/− colitis mice): reduced; cytotoxicity in THP-1 macrophages (THP-1 macrophages): no cytotoxicity effects; inhibition at 10 µM ([2]; Homo sapiens): 56.5 ± 3.09%; inhibition at 10 µM [3]: 45.2%; inhibition at 10 µM [4]: 92.1%; cytotoxicity in SW480 cells (SW480 cells): no cytotoxicity effects; colon cytokine levels of TNFα, IL-6 and IL1b (DSS colitis mice; DSS colitis mice): reduced; DAI (DSS colitis mice; acute 5% DSS murine model of colitis): reduced; MPO activity, a measure of inflammatory cell infiltration (DSS colitis mice; murine model of colitis, model not given): significantly reduced
39.7 ± 4.95		O=C(O)c1ccc(CC2(C3=Cc4ccccc4C3)Cc3ccccc3C2)cc1 [compound 7, 4-((1',3'-dihydro-1H,2'H-[2,2'-biinden]-2'-yl)methyl)benzoic acid]	2.676 ± 0.142	19.5			inhibited NO production	cytotoxicity in THP-1 macrophages (THP-1 macrophages): no cytotoxicity effects; IL-6 inhibition over CTRL 1 [4, 8]: less potent but statistically significant; cytotoxicity in SW480 cells (SW480 cells): no cytotoxicity effects
	48.7	C[C@]12CCC(=O)C=C1CC[C@@H]1[C@@H]2[C@@H](O)C[C@@]2(C)[C@H]1CC[C@]2(O)C(=O)CO [hydrocortisone, reference compound]						inhibition at 10 µM ([2]; Homo sapiens): 43.5 ± 12.3%
